Test results: ChEMBL document CHEMBL1140443, “Inhibitors of apoptosis in lymphocytes: synthesis and biological evaluation of compounds related to pifithrin-alpha” (J Med Chem, 2005)

Experiments:
[1] = Concentration for 95% confidence interval (CI) in dexamethasone-induced mice thymocytes; range 3.07-5.28 uM; format: functional, Mus musculus
How it was run: (§1)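 Thymocytes from young C57Bl/6 mice, cultured at 37 °C in 5% CO2 in RPMI 1640 with 10% FBS and penicillin/streptomycin, plated at 10⁷ cells/mL. Cells were preincubated 30 min with graded compound concentrations (DMSO stock), then given 5 μM dexamethasone for 6 h. Cells were stained 30 min with 40 nM DiOC6 and 5 μg/mL PI and read by flow cytometry; DiOC6-high/PI-low cells were scored viable. EC50 was taken from a nonlinear one-site fit, with its 95% confidence interval.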

[2] = organism: Mus musculus; test: Average percent survival of C57Bl/6 mice thymocytes from Dexamethasone (5 uM) induced apoptosis at 10 uM
[3] = organism: Mus musculus; test: Concentration required to inhibit dexamethasone-induced death of mice thymocytes; format: functional, organism-based; how it was run: as §1
[4] = Concentration for 95% confidence interval (CI) in dexamethasone-induced mice thymocytes; range 2.78-34.83 uM; format: functional, Mus musculus; how it was run: as §1
[5] = Concentration for 95% confidence interval (CI) in dexamethasone-induced mice thymocytes; range 3.95-5.75 uM; format: functional, Mus musculus; how it was run: as §1
[6] = Concentration for 95% confidence interval (CI) in dexamethasone-induced mice thymocytes; range 0.95-1.57 uM; format: functional, Mus musculus; how it was run: as §1
[7] = Concentration for 95% confidence interval (CI) in dexamethasone-induced mice thymocytes; range 1.45-2.80 uM; format: functional, Mus musculus; how it was run: as §1
[8] = Concentration for 95% confidence interval (CI) in dexamethasone-induced mice thymocytes; range 3.86-13.70 uM; format: functional, Mus musculus; how it was run: as §1
[9] = Concentration for 95% confidence interval (CI) in dexamethasone-induced mice thymocytes; range 4.08-13.75 uM; format: functional, Mus musculus; how it was run: as §1
[10] = Concentration for 95% confidence interval (CI) in dexamethasone-induced mice thymocytes; range 2.86-6.89 uM; format: functional, Mus musculus; how it was run: as §1
[11] = Concentration for 95% confidence interval (CI) in dexamethasone-induced mice thymocytes; range 2.78-5.16 uM; format: functional, Mus musculus; how it was run: as §1
[12] = Concentration for 95% confidence interval (CI) in dexamethasone-induced mice thymocytes; range 2.95-5.88 uM; format: functional, Mus musculus; how it was run: as §1
[13] = Concentration for 95% confidence interval (CI) in dexamethasone-induced mice thymocytes; range 4.64-7.91 uM; format: functional, Mus musculus; how it was run: as §1
[14] = Concentration for 95% confidence interval (CI) in dexamethasone-induced mice thymocytes; range 6.02-8.76 uM; format: functional, Mus musculus; how it was run: as §1
[15] = Concentration for 95% confidence interval (CI) in dexamethasone-induced mice thymocytes; range 4.61-7.00 uM; format: functional, Mus musculus; how it was run: as §1
[16] = Concentration for 95% confidence interval (CI) in dexamethasone-induced mice thymocytes; range 3.26-8.82 uM; format: functional, Mus musculus; how it was run: as §1
[17] = Concentration for 95% confidence interval (CI) in dexamethasone-induced mice thymocytes; range 8.49-12.32 uM; format: functional, Mus musculus; how it was run: as §1

## N=c1sc2c(n1CC(=O)c1ccc(-c3ccc4ccccc4c3)cc1)CCCC2
[1]
  CI: 5.28 µM
[2]
  Survival: 58%
[3]
  EC50: 4.02 µM

## N=c1sc2ccccc2n1CC(=O)c1ccc(N2CCCC2)cc1
[4]
  CI: 34.83 µM
[2]
  Survival: 64%
[3]
  EC50: 9.84 µM

## Cc1ccc(-c2cn3c(n2)nc(Cl)c2ccccc23)cc1
[2]
  Survival: 46%

## N=c1sc2c(n1CC(=O)c1ccc(F)cc1)CCCC2
[2]
  Survival: 48%

## N=c1sc2c(n1CC(=O)c1cccc(F)c1)CCCC2
[2]
  Survival: 54%
[3]
  EC50: 9.69 µM

## [N-]=[N+]=Nc1ccc(-c2cn3c4c(sc3n2)CCCC4)cc1
[2]
  Survival: 50%

## Clc1ccc(-c2cn3c4c(sc3n2)CCCC4)cc1Cl
[2]
  Survival: 36%

## N=c1sc2c(n1CC(=O)c1ccc([N+](=O)[O-])cc1)CCCC2
[2]
  Survival: 21%

## Cc1ccc(C(=O)Cn2/c(=N/S(=O)(=O)c3ccccc3)sc3ccccc32)cc1
[2]
  Survival: 48%

## Cc1ccc(-c2cn3ccsc3n2)cc1
[2]
  Survival: 27%

## Cc1ccc(C(=O)Cn2c3c(sc2=O)CCCC3)cc1
[2]
  Survival: 40%

## c1ccc2cc(-c3ccc(-c4cn5c6c(sc5n4)CCCC6)cc3)ccc2c1
[5]
  CI: 5.75 µM
[2]
  Survival: 57%
[3]
  EC50: 4.77 µM

## Cc1ccc(S(=O)(=O)Nc2nc3ccccc3s2)cc1
[2]
  Survival: 26%

## N=c1sc2ccccc2n1CC(=O)c1ccc(C2CCCC2)cc1
[2]
  Survival: 33%

## Nc1ccc(-c2cn3c4c(sc3n2)CCCC4)cc1
[2]
  Survival: 18%

## CSC(=N)NC(=O)c1ccccc1NCC(=O)c1ccc(C)cc1
[2]
  Survival: 31%

## Cc1ccc(C(=O)CSc2nc3ccccc3[nH]2)cc1
[2]
  Survival: 15%

## Cc1ccc(-c2cn3c(n2)sc2ccccc23)cc1
[6]
  CI: 1.57 µM
[2]
  Survival: 73%
[3]
  EC50: 1.22 µM

## Cc1ccc(-c2nc3sc4c(n3c2Br)CCCC4)cc1
[2]
  Survival: 27%

## Cc1ccc(-c2cn3c4c(sc3n2)CCCC4)cc1
[7]
  CI: 2.8 µM
[2]
  Survival: 54%
[3]
  EC50: 2.01 µM

## N#Cc1ccc(-c2cn3c4c(sc3n2)CCCC4)cc1
[2]
  Survival: 21%

## N=c1sc2ccccc2n1CC(=O)c1ccccc1
[2]
  Survival: 20%

## N=c1sc2c(n1CC(=O)c1ccc(Cl)c(Cl)c1)CCCC2
[2]
  Survival: 57%
[3]
  EC50: 7.28 µM
[8]
  CI: 13.7 µM

## c1ccc(-c2ccc(-c3cn4c(n3)sc3ccccc34)cc2)cc1
[2]
  Survival: 59%
[3]
  EC50: 8.12 µM
[9]
  CI: 13.75 µM

## Cc1ccc(-c2cn3c(n2)sc2cc(O)ccc23)cc1
[2]
  Survival: 19%

## Fc1cccc(-c2cn3c4c(sc3n2)CCCC4)c1
[2]
  Survival: 34%

## COc1ccc2c(c1)sc1nc(-c3ccc(C)cc3)cn12
[2]
  Survival: 68%
[3]
  EC50: 4.44 µM
[10]
  CI: 6.89 µM

## N=c1sc2c(n1CC(=O)c1ccc(C(F)(F)F)cc1)CCCC2
[2]
  Survival: 36%

## c1ccc(-c2ccc(-c3cn4c5c(sc4n3)CCCC5)cc2)cc1
[11]
  CI: 5.16 µM
[2]
  Survival: 75%
[3]
  EC50: 3.79 µM

## O=C(O)c1ccc(-c2cn3c4c(sc3n2)CCCC4)cc1
[2]
  Survival: 20%

## c1ccc(-c2cn3c4c(sc3n2)CCCC4)cc1
[2]
  Survival: 19%

## Cc1ccc(C(=O)Cn2c3c(sc2=N)CCCC3)cc1
[12]
  CI: 5.88 µM
[2]
  Survival: 72%
[3]
  EC50: 4.16 µM

## N=c1sc2c(n1CC(=O)c1ccccc1)CCCC2
[2]
  Survival: 59%
[3]
  EC50: 6.06 µM
[13]
  CI: 7.91 µM

## c1ccc2c(c1)sc1nc(-c3ccc(C4CCCC4)cc3)cn12
[2]
  Survival: 36%

## O=[N+]([O-])c1ccc(-c2cn3c4c(sc3n2)CCCC4)cc1
[2]
  Survival: 11%

## C#CCn1c(=N)sc2ccccc21
[2]
  Survival: 23%

## CCOC(=O)Cn1c2c(sc1=N)CCCC2
[2]
  Survival: 27%

## Cc1ccc(-c2csc3nc4ccccc4n23)cc1
[2]
  Survival: 48%

## FC(F)(F)c1ccc(-c2cn3c4c(sc3n2)CCCC4)cc1
[2]
  Survival: 27%

## COc1ccc(-c2cn3c4c(sc3n2)CCCC4)cc1
[2]
  Survival: 28%

## c1cc(N2CCCC2)ccc1-c1cn2c3c(sc2n1)CCCC3
[2]
  Survival: 50%
[3]
  EC50: > 10 µM

## Cc1ccc(C(=O)Cn2c(=N)oc3ccc(Cl)cc32)cc1
[2]
  Survival: 19%

## CC(=O)N1C(c2ccc(C)cc2)N=C2c3ccccc3N=CN21 (stereo not drawn)
[2]
  Survival: 23%

## N=c1sc2c(n1CC(=O)c1ccc(OC(=O)c3ccccc3)cc1)CCCC2
[2]
  Survival: 17%

## Cc1ccc(C(=O)Cn2ccsc2=N)cc1
[2]
  Survival: 27%

## Cc1ccc(C(=O)Cn2c(=O)sc3ccccc32)cc1
[2]
  Survival: 30%

## Cc1ccc(C(=O)Cn2c(=O)oc(=O)c3ccccc32)cc1
[2]
  Survival: 28%

## Cc1ccc(Cn2c(=N)sc3ccccc32)cc1
[2]
  Survival: 8%

## N=c1sc2c(n1CC(=O)c1ccc(Br)cc1)CCCC2
[2]
  Survival: 31%

## Clc1ccc(-c2cn3c4c(sc3n2)CCCC4)cc1
[2]
  Survival: 35%

## N=c1sc2ccccc2n1CC(=O)c1ccc(-c2ccccc2)cc1
[14]
  CI: 8.76 µM
[2]
  Survival: 66%
[3]
  EC50: 7.26 µM

## Brc1ccc(-c2cn3c4c(sc3n2)CCCC4)cc1
[2]
  Survival: 35%

## N=c1sc2c(n1CC(=O)c1ccc(F)c(F)c1)CCCC2
[2]
  Survival: 40%

## Cc1ccc(-c2nc3c4ccccc4ncn3n2)cc1
[2]
  Survival: 17%

## c1ccc(-c2cnc3sc4ccccc4n23)cc1
[2]
  Survival: 15%

## Cc1ccc(-c2cn3cnc4ccccc4c3n2)cc1
[2]
  Survival: 26%

## Fc1ccc(-c2cn3c4c(sc3n2)CCCC4)cc1F
[2]
  Survival: 44%

## [N-]=[N+]=Nc1ccc(C(=O)Cn2c3c(sc2=N)CCCC3)cc1
[15]
  CI: 7 µM
[2]
  Survival: 56%
[3]
  EC50: 5.68 µM

## Cc1ccc(C(=O)Cn2c(=N)sc3ccccc32)cc1
[2]
  Survival: 21%
[3]
  EC50: > 10 µM

## N=c1sc2ccccc2n1Cc1ccccc1
[2]
  Survival: 20%

## Clc1ccccc1-c1cn2c3c(sc2n1)CCCC3
[2]
  Survival: 37%

## Cc1ccc(-c2cn3c(n2)nc(O)c2ccccc23)cc1
[2]
  Survival: 28%

## N=c1sc2c(n1CC(=O)c1ccc(Cl)cc1)CCCC2
[16]
  CI: 8.82 µM
[2]
  Survival: 59%
[3]
  EC50: 5.37 µM

## Fc1ccc(-c2cn3c4c(sc3n2)CCCC4)cc1
[2]
  Survival: 33%

## Cc1ccc(/C=N/Nc2ncnc3ccccc23)cc1
[2]
  Survival: 23%

## Cc1ccc(C(=O)CSc2nc3ccccc3s2)cc1
[2]
  Survival: 16%

## N=c1sc2ccccc2n1CC(=O)c1ccc(-c2ccc3ccccc3c2)cc1
[2]
  Survival: 62%
[3]
  EC50: > 10 µM

## COc1ccc(C(=O)Cn2c3c(sc2=N)CCCC3)cc1
[2]
  Survival: 66%
[3]
  EC50: 7.54 µM

## Cc1ccc(-c2cn3c(n2)sc2cc(N)ccc23)cc1
[2]
  Survival: 27%

## N#Cc1ccc(C(=O)Cn2c3c(sc2=N)CCCC3)cc1
[2]
  Survival: 40%

## Oc1ccc(-c2cn3c4c(sc3n2)CCCC4)cc1
[2]
  Survival: 21%

## Cc1ccc(-c2cn3c(n2)sc2cc(Br)ccc23)cc1
[2]
  Survival: 39%

## Cc1ccc(-c2nc3sc4ccccc4n3c2Br)cc1
[2]
  Survival: 24%

## Cc1ccc(C(=O)CNc2ncnc3ccccc23)cc1
[2]
  Survival: 32%

## c1ccc(-c2cn3c(n2)sc2ccccc23)cc1
[17]
  CI: 12.32 µM
[2]
  Survival: 73%
[3]
  EC50: 10.2 µM

## Cc1cn2c(n1)sc1ccccc12
[2]
  Survival: 22%

## O=C(Oc1ccc(-c2cn3c4c(sc3n2)CCCC4)cc1)c1ccccc1
[2]
  Survival: 23%

## Brc1ccc(-c2cn3c(n2)sc2ccccc23)cc1
[2]
  Survival: 22%
